# Reference: ChEMBL document CHEMBL6115033, “Discovery of a Pyrazolopyridinone-Based MYC Inhibitor That Selectively Engages Intracellular c-MYC and Disrupts MYC-MAX Heterodimerization” (J Med Chem, 2025)
# Calls of active or inactive are those of the source. The rule behind the calls is not given here.
# Columns and labels:
# [1] = test system: MDA-MB-231; experiment: Antiproliferative activity against human MDA-MB-231 cells assessed as cell viability incubated for 96 hrs by MTT assay; format: functional, cell-based; settings: MDA-MB-231, 96 h
# How it was run: (§1)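 Adherent cells (2000/well) attached overnight, then exposed to compounds at 0.14–100 µM for 96 h in DMEM with 10% FBS. MTT at 0.5 mg/mL for 4 h in the dark, formazan dissolved in DMSO, absorbance at 570 nm. Compounds were freshly prepared in DMSO, with DMSO below 1%.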
# [2] = test system: MDA-MB-468; experiment: Antiproliferative activity against human MDA-MB-468 cells assessed as cell viability incubated for 96 hrs by MTT assay; format: functional, cell-based; settings: MDA-MB-468, 96 h; how it was run: as §1
# [3] = test system: MCF7; experiment: Antiproliferative activity against human MCF7 cells assessed as cell viability incubated for 96 hrs by MTT assay; format: functional, cell-based; settings: MCF7, 96 h; how it was run: as §1
# [4] = Antiproliferative activity against human P493-6 cells expressing MYC assessed as inhibition of cell proliferation incubated for 96 hrs by cell titer glo assay; format: functional, cell-based; settings: P493-6, 96 h
# How it was run: (§2)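 P493-6 cells (3000/well, RPMI) were seeded overnight at 37 °C, then given compounds at final 0.14–100 µM for 96 h. MYC-off cells were pretreated with 0.1 µg/mL tetracycline for 72 h. Read-out was CellTiter-Glo luminescence after equilibration to room temperature. IC50 was determined in high-MYC and MYC-off cells.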
# [5] = Antiproliferative activity against tetracycline-treated human P493-6 cells expressing MYC assessed as inhibition of cell proliferation incubated for 96 hrs by cell titer glo assay; format: functional, cell-based; settings: P493-6, 96 h; how it was run: as §2
# [6] = Selectivity index, ratio of IC50 for antiproliferative activity against tetracycline-treated human P493-6 cells expressing MYC assessed as inhibition of cell proliferation to IC50 for antiproliferative activity against human P493-6 cells expressing MYC assessed as inhibition of cell proliferation; format: functional
# How it was run: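 MYC-off P493-6 cells obtained by 72 h pretreatment with 0.1 µg/mL tetracycline and compared with untreated MYC-high cells. Cells seeded at 3000 per 100 uL, held overnight at 37 °C, then treated at 0.14–100 uM final for 96 h. Viability read by CellTiter-Glo luminescence. IC50 values determined in both states and compared as a selectivity index.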
# [7] = Induction of apoptosis in human P493-6 cells assessed as viable cells at 25 uM incubated for 24 hrs by Annexin V/PI staining based flow cytometry analysis (reference value: 90.8%); format: functional; settings: read-out: Activity
# [8] = Induction of apoptosis in human P493-6 cells assessed as early apoptotic cells at 25 uM incubated for 24 hrs by Annexin V/PI staining based flow cytometry analysis (reference value: 2.52 %); format: functional
# [9] = Induction of apoptosis in human P493-6 cells assessed as late apoptotic cells at 25 uM incubated for 24 hrs by Annexin V/PI staining based flow cytometry analysis (reference value: 6.52 %); format: functional
# [10] = Induction of apoptosis in human P493-6 cells assessed as necrotic cells at 25 uM incubated for 24 hrs by Annexin V/PI staining based flow cytometry analysis (reference value: 0.11 %); format: functional
# [11] = test system: P493-6; experiment: Antiproliferative activity against human P493-6 cells expressing MYC assessed as inhibition of cell proliferation at 25 uM incubated for 96 hrs by cell titer glo assay; format: functional, cell-based
# How it was run: (§3)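 P493-6 cells, either untreated (high MYC) or MYC-off after 0.1 µg/mL tetracycline for 72 h, were exposed to 25 µM for 96 h. Read-out was % survival by CellTiter-Glo luminescence. Mean ± SD, n = 6, unpaired t-test.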
# [12] = test system: P493-6; experiment: Antiproliferative activity against tetracycline-treated human P493-6 cells expressing MYC assessed as inhibition of cell proliferation at 25 uM incubated for 96 hrs by cell titer glo assay; format: functional, cell-based; how it was run: as §3
# [13] = target: T1, c-Myc/c-Max (Homo sapiens) (UniProt P01106+P61244); experiment: Disruption of MYC-MAX interaction in human MDA-MB-468 cells assessed as reduction in myc level at 25 uM; format: cell-based
# T1 sequence (P01106 whole entry): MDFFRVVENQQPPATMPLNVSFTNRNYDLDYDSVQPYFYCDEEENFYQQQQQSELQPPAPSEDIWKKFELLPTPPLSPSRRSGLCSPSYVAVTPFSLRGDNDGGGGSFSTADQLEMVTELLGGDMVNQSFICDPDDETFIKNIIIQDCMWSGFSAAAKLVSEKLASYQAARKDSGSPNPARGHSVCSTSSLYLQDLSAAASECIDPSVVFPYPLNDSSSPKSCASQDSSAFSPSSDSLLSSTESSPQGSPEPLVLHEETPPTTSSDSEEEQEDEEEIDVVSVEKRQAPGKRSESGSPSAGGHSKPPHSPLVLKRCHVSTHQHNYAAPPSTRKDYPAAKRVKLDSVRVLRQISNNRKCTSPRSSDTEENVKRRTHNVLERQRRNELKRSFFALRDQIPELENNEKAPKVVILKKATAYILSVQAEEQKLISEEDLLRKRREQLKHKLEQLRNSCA
# T1 sequence (P61244 2-160 partner limits assumed): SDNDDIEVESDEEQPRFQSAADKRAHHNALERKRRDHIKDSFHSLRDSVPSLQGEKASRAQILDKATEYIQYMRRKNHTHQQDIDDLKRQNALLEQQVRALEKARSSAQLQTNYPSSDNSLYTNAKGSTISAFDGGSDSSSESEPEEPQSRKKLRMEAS
# [14] = target: T1, c-Myc/c-Max (Homo sapiens); experiment: Disruption of MYC-MAX interaction in human P493-6 cells assessed as reduction in myc level at 25 uM; format: cell-based
SMILES,IC50 [1] [µM],IC50 [2] [µM],IC50 [3] [µM],IC50 [4] [µM],IC50 [5] [µM],Ratio IC50 [6],viability at 25 µM [7] [%],Activity [8] [%],Activity [9] [%],Activity [10] [%],Activity [11],Activity [12],Activity [13],Activity [14]
COc1ccc(-n2nc(-c3ccc(C)cc3)c3cc(C#N)c(=O)[nH]c32)cc1,9.8,7.9,9.3,51.2,75.9,1.5,,,,,,,,
Cc1ccc(-c2nn(-c3ccc(Cl)cc3)c3[nH]c(=O)c(C#N)cc23)cc1,58.9,71.6,> 100,,,,,,,,,,,
CCc1ccc(/C=C2/SC(=S)NC2=O)cc1,44.7,39.8,,35.1,59.5,1.7,89.3,2.54,8.06,0.062,,,,
N#Cc1cc2c(-c3ccc(F)cc3)nn(-c3ccc(F)cc3)c2[nH]c1=O,> 100,79.4,9.3,> 100,> 100,,,,,,,,,
Cc1ccc(-c2nn(-c3ccccc3)c3[nH]c(=O)c(C#N)cc23)cc1,34.7,32.4,20.4,21.1,51.3,2.4,,,,,,,,
N#Cc1cc2c(-c3ccc(Br)cc3)nn(-c3ccccc3)c2[nH]c1=O,5.5,13.2,12.2,15.6,35.9,2.3,,,,,Active,Active,Active,Active
COc1ccc(-c2nn(-c3ccccc3)c3[nH]c(=O)c(C#N)cc23)cc1,38,33.1,16.6,20.9,> 100,>4,,,,,,,,
